How the values were obtained:
[1] = biological target: Vascular endothelial growth factor receptor 2 (Homo sapiens, UniProt P35968); assay: Inhibition of VEGFR2 (unknown origin)
[2] = biological target: Serine/threonine-protein kinase tousled-like 2 (Homo sapiens) (UniProt Q86UE8); assay: Inhibition of N-terminal 6His-tagged recombinant human TLK2 (388 to end residues) expressed in baculovirus infected Sf21 cells at 3 uM by filter binding assay relative to control
Method in brief: (§1)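 Outsourced single-concentration screen in a commercial panel of 233 protein kinases, run as radiometric filter-binding activity assays. Test agent was tested at 0.3 or 3 µmol/L, as given in each line, from a 10 mmol/L DMSO stock. Activity is expressed as percent inhibition relative to control.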

[3] = biological target: Protein-tyrosine kinase 2-beta (Homo sapiens) (UniProt Q14289); assay: Inhibition of N-Terminal His6-tagged recombinant full-length human Pyk2 expressed in baculovirus infected Sf21 cells at 3 uM by filter binding assay relative to control
Method in brief: (§2)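 KinaseProfiler panel of 233 kinases: radiometric filter-binding activity assays with compound at 0.3 or 3 µmol/L. Read-out is percent inhibition.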

[4] = biological target: Serine/threonine-protein kinase Sgk2 (Homo sapiens) (UniProt Q9HBY8); assay: Inhibition of human SGK2 at 3 uM by filter binding assay relative to control
[5] = biological target: Serine/threonine-protein kinase pim-3 (Homo sapiens) (UniProt Q86V86); assay: Inhibition of N-terminal 6His-tagged recombinant human Pim-3 expressed in baculovirus infected Sf21 cells at 0.3 uM by filter binding assay relative to control; method in brief: as §1
[6] = biological target: Protein kinase C epsilon type (Homo sapiens, UniProt Q02156); assay: Inhibition of PKCepsilon (unknown origin)
[7] = Cytotoxicity against HMEC cells assessed as reduction in cell viability after 72 hrs by CellTiter-Glo assay; format: toxicity, cell-based; conditions: human
Method in brief: (§3)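 Cells seeded in 96-well plates, left overnight at 37°C, then exposed to a range of test concentrations for 72 h. Viability read by CellTiter-Glo luminescence; IC50 from four-parameter curve fit. Lines kept at 37°C, 5% CO2, in recommended growth medium.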

[8] = Toxicity in nu/nu CD-1 mouse xenografted with human COLO 205 cells assessed as reduction in body weight at 30 mg/kg, po for 21 days relative to control; parameters: scale not given: the % may be the effect or the level left; conditions: in vivo, 504 h
[9] = Antitumor activity against mouse NIH-3T3/LISN cells implanted in nu/nu CD-1 mouse assessed as reduction in tumor growth at 30 mg/kg, po for 21 days relative to control; format: functional; conditions: 504 h, time 21 day, read-out: TGI
Method in brief: (§4)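 Exponentially growing cells implanted s.c. in the right flank of 8–10-wk-old female athymic nu/nu CD-1 mice. At 150–200 mm3, block-randomized by tumor size into groups of eight. Oral dosing once or twice daily for 21 d; vehicle 20% sulfobutylether-β-cyclodextrin, pH 3.5. Calipers twice weekly; volume = length×width²/2. Growth inhibition = 100×[1 − treated growth/vehicle growth].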

[10] = biological target: Receptor tyrosine-protein kinase erbB-4 (Homo sapiens, UniProt Q15303); assay: Inhibition of ErbB4 (unknown origin)
[11] = biological target: Phosphatidylinositol 4,5-bisphosphate 3-kinase catalytic subunit delta isoform (Homo sapiens, UniProt O00329); assay: Inhibition of PI3Kdelta (unknown origin)
[12] = biological target: Calcium/calmodulin-dependent protein kinase type IV (Homo sapiens) (UniProt Q16566); assay: Inhibition of C-terminal His6-tagged recombinant full length human CaMKIV expressed in baculovirus infected Sf21 cells at 0.3 uM by filter binding assay relative to control; method in brief: as §2
Chain of Calcium/calmodulin-dependent protein kinase type IV (Homo sapiens) (Q16566 whole entry): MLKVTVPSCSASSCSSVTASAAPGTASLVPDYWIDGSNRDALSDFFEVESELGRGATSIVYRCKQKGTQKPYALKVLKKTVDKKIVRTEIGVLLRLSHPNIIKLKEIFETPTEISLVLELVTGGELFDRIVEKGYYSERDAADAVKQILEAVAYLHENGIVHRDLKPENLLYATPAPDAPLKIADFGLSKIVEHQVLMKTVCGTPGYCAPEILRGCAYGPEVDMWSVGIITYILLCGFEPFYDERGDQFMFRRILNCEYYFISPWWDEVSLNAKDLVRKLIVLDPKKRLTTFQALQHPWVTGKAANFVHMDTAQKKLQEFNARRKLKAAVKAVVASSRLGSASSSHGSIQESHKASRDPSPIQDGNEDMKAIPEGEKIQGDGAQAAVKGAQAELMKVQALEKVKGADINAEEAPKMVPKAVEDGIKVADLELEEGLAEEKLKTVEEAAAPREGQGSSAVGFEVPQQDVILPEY

SU-DHL-1 = assay: Antiproliferative activity against human SU-DHL-1 cells assessed as reduction in cell viability after 72 hrs by CellTiter-Glo assay; format: functional, cell-based; conditions: SU-DHL-1, 72 h; method in brief: as §3
NCI-H929 = assay: Induction of cell cycle arrest in human NCI-H929 cells assessed as cells accumulation at G1 phase at 1 umol/L incubated for 48 hrs by propidium iodide staining based flow cytometric analysis (reference value: 42%); format: functional; conditions: dose 1 µmol/L, at 1 µM
Method in brief: (§5)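 COLO 205, MCF-7 or NCI-H929 cells seeded in 96-well plates overnight at 37°C, then exposed to DMSO or increasing compound concentrations for 24 or 48 h. Fixed and stained with propidium iodide (Vindelov method), then analysed by flow cytometry for sub-G1, G1, S and G2-M fractions. Experiment repeated twice.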

Focal adhesion kinase 1 = Focal adhesion kinase 1 (Homo sapiens, UniProt Q05397); assay: Inhibition of N-terminal 6His-tagged recombinant human FAK (411 to 686 residues) expressed in baculovirus infected Sf21 cells by filter binding assay
Chain of Focal adhesion kinase 1 (Q05397 whole entry, the tested form may be a part): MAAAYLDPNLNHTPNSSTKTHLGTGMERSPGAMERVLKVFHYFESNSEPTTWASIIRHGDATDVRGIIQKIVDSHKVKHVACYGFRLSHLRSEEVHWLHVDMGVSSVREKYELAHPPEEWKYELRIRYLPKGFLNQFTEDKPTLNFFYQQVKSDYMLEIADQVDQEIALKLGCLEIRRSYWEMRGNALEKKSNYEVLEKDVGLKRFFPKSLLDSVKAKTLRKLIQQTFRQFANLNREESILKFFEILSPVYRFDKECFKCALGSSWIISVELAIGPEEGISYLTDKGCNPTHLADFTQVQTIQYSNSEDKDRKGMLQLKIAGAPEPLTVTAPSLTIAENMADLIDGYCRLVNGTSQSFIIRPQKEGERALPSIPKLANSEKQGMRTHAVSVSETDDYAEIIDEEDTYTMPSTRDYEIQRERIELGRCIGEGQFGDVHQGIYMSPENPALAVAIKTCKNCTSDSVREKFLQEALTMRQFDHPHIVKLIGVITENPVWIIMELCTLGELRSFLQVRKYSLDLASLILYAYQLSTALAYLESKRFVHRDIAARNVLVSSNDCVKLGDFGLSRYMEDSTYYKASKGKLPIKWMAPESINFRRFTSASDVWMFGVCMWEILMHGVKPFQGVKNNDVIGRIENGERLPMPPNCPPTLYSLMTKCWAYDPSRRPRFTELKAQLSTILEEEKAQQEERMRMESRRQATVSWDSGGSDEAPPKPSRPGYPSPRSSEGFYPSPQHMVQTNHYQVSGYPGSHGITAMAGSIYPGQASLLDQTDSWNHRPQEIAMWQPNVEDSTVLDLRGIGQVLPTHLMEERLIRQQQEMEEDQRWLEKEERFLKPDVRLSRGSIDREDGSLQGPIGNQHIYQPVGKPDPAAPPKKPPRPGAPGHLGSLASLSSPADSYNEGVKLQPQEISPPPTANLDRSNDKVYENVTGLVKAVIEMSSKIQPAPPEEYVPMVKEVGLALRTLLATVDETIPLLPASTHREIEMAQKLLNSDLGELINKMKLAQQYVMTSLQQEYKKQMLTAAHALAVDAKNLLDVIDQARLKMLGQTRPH

HT-29 = assay: Antitumor activity against human HT-29 cells xenografted in nu/nu CD-1 mouse assessed as reduction in tumor growth at 30 mg/kg, po for 21 days relative to control; format: functional; conditions: HT-29, 504 h, time 21 day, read-out: TGI; method in brief: as §4
[13] = biological target: Glycogen synthase kinase-3 beta (Homo sapiens, UniProt P49841); assay: Inhibition of GSK3beta (unknown origin)
Chain of Glycogen synthase kinase-3 beta (P49841 whole entry, the tested form may be a part): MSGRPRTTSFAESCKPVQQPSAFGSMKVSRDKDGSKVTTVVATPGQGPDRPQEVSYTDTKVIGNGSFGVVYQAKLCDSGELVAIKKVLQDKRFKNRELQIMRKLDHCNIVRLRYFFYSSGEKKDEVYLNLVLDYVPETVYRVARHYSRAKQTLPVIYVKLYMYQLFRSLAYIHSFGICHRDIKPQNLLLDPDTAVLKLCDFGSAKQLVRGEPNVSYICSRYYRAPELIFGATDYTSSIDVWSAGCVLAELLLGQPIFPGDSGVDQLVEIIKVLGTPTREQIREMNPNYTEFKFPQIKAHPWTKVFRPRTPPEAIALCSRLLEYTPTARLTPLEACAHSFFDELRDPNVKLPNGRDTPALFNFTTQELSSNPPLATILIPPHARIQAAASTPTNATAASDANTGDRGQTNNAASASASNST

[14] = biological target: Serine/threonine-protein kinase PLK3 (Homo sapiens) (UniProt Q9H4B4); assay: Inhibition of N-terminal His6-tagged recombinant human Plk3 (19 to 301 residues) expressed in baculovirus infected Sf21 cells at 0.3 uM by filter binding assay relative to control
MCF7 = assay: Induction of cell cycle arrest in human MCF7 cells assessed as cells accumulation at G1 phase at 1 umol/L incubated for 48 hrs by propidium iodide staining based flow cytometric analysis (reference value: 67%); format: functional; conditions: dose 1 µmol/L, at 1 µM; method in brief: as §5
[15] = biological target: Tyrosine-protein kinase Fyn (Homo sapiens, UniProt P06241); assay: Inhibition of FYN (unknown origin)
Chain of Tyrosine-protein kinase Fyn (P06241 whole entry): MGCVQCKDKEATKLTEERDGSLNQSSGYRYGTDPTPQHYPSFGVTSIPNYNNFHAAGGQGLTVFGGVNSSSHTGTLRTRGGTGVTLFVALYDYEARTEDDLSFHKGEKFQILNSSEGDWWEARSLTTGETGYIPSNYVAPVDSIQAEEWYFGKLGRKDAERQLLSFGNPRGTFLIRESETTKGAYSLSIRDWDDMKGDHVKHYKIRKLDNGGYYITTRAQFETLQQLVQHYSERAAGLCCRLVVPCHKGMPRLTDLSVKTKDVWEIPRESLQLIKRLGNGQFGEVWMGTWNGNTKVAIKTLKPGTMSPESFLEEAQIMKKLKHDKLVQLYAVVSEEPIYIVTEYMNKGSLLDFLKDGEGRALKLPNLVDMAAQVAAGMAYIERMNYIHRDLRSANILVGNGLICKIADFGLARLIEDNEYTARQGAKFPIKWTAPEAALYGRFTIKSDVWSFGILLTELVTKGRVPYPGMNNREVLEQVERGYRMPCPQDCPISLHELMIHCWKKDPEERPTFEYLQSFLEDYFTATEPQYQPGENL

[16] = biological target: Rho-associated protein kinase 1 (Homo sapiens, UniProt Q13464); assay: Inhibition of ROCK1 (unknown origin)
[17] = biological target: Discoidin domain-containing receptor 2 (Homo sapiens) (UniProt Q16832); assay: Inhibition of N-terminal His6-tagged recombinant human DDR2 (467 to end residues) expressed in baculovirus infected Sf21 cells at 0.3 uM by filter binding assay relative to control
Chain of Discoidin domain-containing receptor 2 (Homo sapiens) (Q16832 whole entry, the tested form may be a part): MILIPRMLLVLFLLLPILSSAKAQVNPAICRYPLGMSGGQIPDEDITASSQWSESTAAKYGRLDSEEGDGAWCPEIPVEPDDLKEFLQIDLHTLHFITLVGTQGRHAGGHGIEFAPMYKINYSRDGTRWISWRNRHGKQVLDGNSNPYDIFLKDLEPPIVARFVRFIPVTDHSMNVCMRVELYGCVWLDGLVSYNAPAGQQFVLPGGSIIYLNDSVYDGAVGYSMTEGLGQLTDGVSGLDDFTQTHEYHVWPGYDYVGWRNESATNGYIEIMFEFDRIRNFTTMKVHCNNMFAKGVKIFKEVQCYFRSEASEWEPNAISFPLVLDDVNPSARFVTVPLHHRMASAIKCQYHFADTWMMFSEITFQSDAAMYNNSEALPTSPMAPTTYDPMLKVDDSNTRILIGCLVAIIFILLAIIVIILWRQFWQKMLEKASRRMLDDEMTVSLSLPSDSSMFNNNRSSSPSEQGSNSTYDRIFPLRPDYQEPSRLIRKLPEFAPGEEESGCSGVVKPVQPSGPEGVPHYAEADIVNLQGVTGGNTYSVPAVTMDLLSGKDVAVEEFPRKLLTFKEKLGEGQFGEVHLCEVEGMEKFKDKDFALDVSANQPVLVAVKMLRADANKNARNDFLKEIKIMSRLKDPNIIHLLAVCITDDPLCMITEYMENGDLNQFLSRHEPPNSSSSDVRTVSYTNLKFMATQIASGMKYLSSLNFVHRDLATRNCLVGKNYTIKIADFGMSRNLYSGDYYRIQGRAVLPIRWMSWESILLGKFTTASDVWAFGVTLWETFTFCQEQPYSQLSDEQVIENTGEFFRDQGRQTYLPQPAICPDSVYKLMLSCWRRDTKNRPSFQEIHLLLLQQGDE

COLO 205 = assay: Induction of cell cycle arrest in human COLO 205 cells assessed as cells accumulation at G1 phase at 1 umol/L incubated for 48 hrs by propidium iodide staining based flow cytometric analysis (reference value: 65%); format: functional; conditions: dose 1 µmol/L, at 1 µM; method in brief: as §5
[18] = biological target: Homeodomain-interacting protein kinase 3 (Homo sapiens) (UniProt Q9H422); assay: Inhibition of N-terminal 6His-tagged recombinant human HIPK3 (161 to 562 residues) expressed in baculovirus infected Sf21 cells at 0.3 uM by filter binding assay relative to control; method in brief: as §1
[19] = biological target: Tyrosine-protein kinase Blk (Mus musculus) (UniProt P16277); assay: Inhibition of N-terminal His6-tagged recombinant full-length mouse Blk expressed in baculovirus infected Sf21 cells at 0.3 uM by filter binding assay relative to control; method in brief: as §1
Chain of Tyrosine-protein kinase Blk (Mus musculus) (P16277 whole entry): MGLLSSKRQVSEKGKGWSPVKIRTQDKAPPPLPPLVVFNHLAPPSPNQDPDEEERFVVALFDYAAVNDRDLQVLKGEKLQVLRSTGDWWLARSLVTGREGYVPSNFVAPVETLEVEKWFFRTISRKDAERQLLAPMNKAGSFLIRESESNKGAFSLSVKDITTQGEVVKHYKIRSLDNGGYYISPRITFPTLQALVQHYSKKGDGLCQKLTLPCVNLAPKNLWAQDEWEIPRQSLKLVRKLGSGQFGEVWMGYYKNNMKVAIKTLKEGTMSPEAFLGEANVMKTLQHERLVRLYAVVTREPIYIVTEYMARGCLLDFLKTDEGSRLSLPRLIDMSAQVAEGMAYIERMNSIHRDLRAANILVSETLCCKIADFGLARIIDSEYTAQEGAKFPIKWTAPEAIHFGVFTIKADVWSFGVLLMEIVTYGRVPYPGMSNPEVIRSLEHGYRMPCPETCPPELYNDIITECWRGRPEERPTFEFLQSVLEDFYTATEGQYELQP

[20] = biological target: Tyrosine-protein kinase ABL1 (Homo sapiens, UniProt P00519); assay: Inhibition of N-terminal His6-tagged recombinant human Abl (27 to end residues) expressed in baculovirus infected Sf21 cells by filter binding assay

Chain of Serine/threonine-protein kinase tousled-like 2 (Homo sapiens) (Q86UE8 whole entry, looked up): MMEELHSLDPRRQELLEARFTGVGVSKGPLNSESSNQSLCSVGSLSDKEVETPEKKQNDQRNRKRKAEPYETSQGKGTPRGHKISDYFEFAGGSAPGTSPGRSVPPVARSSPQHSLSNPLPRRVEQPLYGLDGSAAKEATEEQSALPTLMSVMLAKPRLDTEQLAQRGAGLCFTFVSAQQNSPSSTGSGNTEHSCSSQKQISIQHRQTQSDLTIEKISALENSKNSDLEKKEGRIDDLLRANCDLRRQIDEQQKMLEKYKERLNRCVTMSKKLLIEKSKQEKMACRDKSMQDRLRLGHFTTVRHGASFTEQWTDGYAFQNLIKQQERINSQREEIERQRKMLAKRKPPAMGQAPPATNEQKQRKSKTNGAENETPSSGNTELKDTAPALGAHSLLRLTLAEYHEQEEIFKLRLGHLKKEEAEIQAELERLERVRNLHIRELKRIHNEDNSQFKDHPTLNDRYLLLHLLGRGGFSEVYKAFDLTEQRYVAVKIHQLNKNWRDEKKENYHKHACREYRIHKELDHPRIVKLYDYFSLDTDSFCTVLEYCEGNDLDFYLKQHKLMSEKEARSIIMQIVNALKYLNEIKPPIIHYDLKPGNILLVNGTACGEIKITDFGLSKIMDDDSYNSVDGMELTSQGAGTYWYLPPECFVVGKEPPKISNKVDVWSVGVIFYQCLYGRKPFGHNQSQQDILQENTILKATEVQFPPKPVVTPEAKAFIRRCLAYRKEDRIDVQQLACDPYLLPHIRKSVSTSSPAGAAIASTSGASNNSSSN

## CCc1cc(Nc2nccc(-c3c(-c4ccc(OC)c(C(=O)Nc5c(F)cccc5F)c4)nc4ccccn34)n2)c(OC)cc1N1CCC(N2CCN(S(C)(=O)=O)CC2)CC1
[1]
  IC50: 3.2 µM
[2]
  inhibition: 0%
[3]
  inhibition: 24%
[4]
  inhibition: 25%
[5]
  inhibition: -10%
[6]
  IC50: 10 µM
[7]
  IC50 at 72 h: > 20 µM
[8]
  Activity: 5%
[9]
  inhibition in vivo at 30 mg/kg: 56%
[10]
  IC50: > 25 µM
[11]
  IC50: > 10 µM
[12]
  inhibition: 11%
SU-DHL-1
  IC50: > 30 µM
NCI-H929
  Activity: 79%
Focal adhesion kinase 1
  IC50: 0.362 µM
HT-29
  inhibition in vivo at 30 mg/kg: 47%
[13]
  IC50: > 25 µM
[14]
  inhibition: -10%
MCF7
  Activity: 76%
[15]
  IC50: 6.3 µM
[16]
  IC50: > 10 µM
[17]
  inhibition: 0%
COLO 205
  Activity: 78%
[18]
  inhibition: 1%
[19]
  inhibition: 25%
[20]
  IC50: 4.75 µM

From ChEMBL document CHEMBL5678798 (Clin Cancer Res, 2009)
